Data: ChEMBL document CHEMBL3751708, “Structure guided design of potential inhibitors of human calcium-calmodulin dependent protein kinase IV containing pyrimidine scaffold” (Bioorg Med Chem Lett, 2016)

Tests used:
[1] = test system: HEK293; experiment: Cytotoxicity against human HEK293 cells up to 25 uM after 48 hrs by MTT assay; format: cell-based; settings: hek293, 48 h
In short: (§1)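 HEK293 cells at 7000 per well, triplicates, treated the next day with inhibitors at 5-150 μM for 48 h. MTT was then added to fresh DMEM for 4-5 h at 37 °C. Formazan was dissolved in DMSO and read at 570 nm. Viability given as percent of untreated control.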

[2] = Cytotoxicity against human HuH7 cells after 48 hrs by MTT assay; format: functional, cell-based; settings: Huh-7, 48 h
In short: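 Exponentially growing HuH7 hepatoma cells at 7000 per well, triplicates, dosed the next day with inhibitors at 5-150 μM for 48 h; curcumin served as positive control. MTT was then added in fresh DMEM for 4-5 h at 37 °C, and formazan was dissolved in DMSO and read at 570 nm. IC50 was derived from percent viability; three independent experiments, mean ± S.D.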

[3] = target: T1, Calcium/calmodulin-dependent protein kinase type IV (Homo sapiens) (UniProt Q16566); experiment: Binding affinity to human CAMK4 at pH 7.4 by fluorescence emission spectra analysis
T1 sequence (whole entry): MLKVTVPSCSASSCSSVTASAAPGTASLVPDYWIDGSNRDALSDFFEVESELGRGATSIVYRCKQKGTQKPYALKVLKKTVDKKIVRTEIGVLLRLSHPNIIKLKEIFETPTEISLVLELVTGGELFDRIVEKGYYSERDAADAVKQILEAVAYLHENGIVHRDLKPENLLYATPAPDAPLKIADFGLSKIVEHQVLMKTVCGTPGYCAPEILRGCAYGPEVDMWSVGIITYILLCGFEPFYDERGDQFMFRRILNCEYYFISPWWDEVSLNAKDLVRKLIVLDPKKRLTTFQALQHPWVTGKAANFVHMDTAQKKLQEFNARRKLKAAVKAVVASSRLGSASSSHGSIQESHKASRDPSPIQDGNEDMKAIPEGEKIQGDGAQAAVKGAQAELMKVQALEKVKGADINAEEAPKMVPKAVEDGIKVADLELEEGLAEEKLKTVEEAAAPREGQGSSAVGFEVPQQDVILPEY
In short: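 Recombinant CAMKIV kinase domain at 4 μM in 50 mM phosphate pH 7.4 with 150 mM NaCl, 25 °C. Titrated from a 1.0 mM ligand stock up to 132 μM final. Ligands were diluted from DMSO stock and dialyzed in buffer beforehand. Excitation at 280 nm, tryptophan emission read over 300-400 nm. Ka and n taken from a modified Stern–Volmer plot; three measurements.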

[4] = test system: HEK293; experiment: Cytotoxicity against human HEK293 cells after 48 hrs by MTT assay; format: cell-based; settings: HEK293, 48 h
[5] = test system: HEK293; experiment: Cytotoxicity against human HEK293 cells up to 50 uM after 48 hrs by MTT assay; format: cell-based; settings: hek293, 48 h; in short: as §1

| Kapp [3] | SMILES | Activity [1] | IC50 [2] [µM] | IC50 [4] [µM] | Activity [5] |
| --- | --- | --- | --- | --- | --- |
| 1.6 ×10⁵ /M | Nc1cccc(Oc2cc(Oc3cccc4cccnc34)ncn2)c1 | Non-toxic | 116 | 400 | – |
| 2.2 ×10⁸ /M | COc1ccc(Nc2cc(N3CCNCC3)ncn2)cc1 | – | 46 | > 400 | Non-toxic |
| – | COc1cc(/C=C/C(=O)CC(=O)/C=C/c2ccc(O)c(OC)c2)ccc1O [CURCUMIN] | – | 48 | > 400 | – |
| 4.6 ×10⁵ /M | N#Cc1cccnc1N1CCN(c2cc(Oc3cccc4cccnc34)ncn2)CC1 | Non-toxic | 104 | > 400 | – |
